# The list is not random: actives were taken first. Their share in the collection is about 1%.
# NALP1 inh: inhibitors of NALP1 inflammasome in yeast; hit rate 0.61% among 280,000; S. cerevisiae NALP1/ASC/caspase-1 growth, X-gal OD620, 72 h; inhibition, % at 10 µM; in the data active means inhibition mostly above about 24%, no sharp cut-off; inactive means mostly below about 32%
# T cell modulator: modulates CD8 T cell binding to vesicles; 2C CD8+ T cell-vesicle binding, flow cytometry; active compounds read low; response (vesicle binding), % at 7 µM; hit rate 0.068% among 330,000;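 active means response, share of CD8 T cells binding vesicles, and their 90th percentile fluorescence all below set limits, cut at about 80% in these data, passing the limit was not always enough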;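 further: values below 100% mean blocked vesicle binding to the CD8+ T cells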
#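 Assay system: 2C TCR transgenic mouse naive CD8+ T cells, MACS-purified | Read-out: CD8+ gate FL2 mean fluorescence as % of same-row positive control | Signal: High-throughput flow cytometry with anti-B7-1 and anti-CD8 staining | Timing: Binding step 1.5 h, 37 °C, antibody labelling 20 min, ice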
# NALP3 yeast inh: NALP3 inhibition in yeast; hit rate 0.39% among 330,000; Yeast reconstituted NLRP3/ASC/caspase-1, beta-gal luminescence, 24 h; inhibition, % at 10 µM; AID 2825;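 active means inhibition of 50% or more; inactive means inhibition below 50%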;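 further: plate controls were induced DMSO wells for no effect and uninduced yeast grown without galactose for full effect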
# A1 inh: inhibitors of the anti-apoptotic protein A1, read as caspase activation | hit rate 0.066% among 330,000 | MEF A1-2A-BIM cells, Caspase-Glo 3/7 luminescence, 3 h; percent of clofoctol response, vehicle zero | caspase activation, % (no concentration beside the values);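 active means over half of replicate activation scores above 10%, or exactly half above 10 with the replicate mean above 10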
# NALP3 yeast conf: confirmation of NALP3 inhibitors in yeast; hit rate 81% among 1,300; yeast expressing human NALP3, luminescence; inhibition, % at 10 µM; shares compounds with NALP3 yeast inh; AID 435006; in the data active means inhibition above about 48%
# Casp1-ASC yeast: active in yeast caspase-1-ASC counter-screen for NALP3 inhibitors; inhibition, % at 10 µM; yeast expressing Caspase-1-ASC, luminescence counter screen; shares compounds with NALP3 yeast inh; hit rate 66% among 1,000
# NALP3 yeast rt: retest-confirmed inhibitor of NALP3 in yeast. shares compounds with NALP3 yeast inh. yeast expressing human NALP3, luminescence read-out. inhibition, % at 10 µM. hit rate 53% among 1,000. AID 488794
# Active calls of the source: *; i = inactive; . = not tested or not shown. Unless noted, no stated cut-off is given here; in the data, active means inhibition above about 50%; inactive means the rest.
SMILES,NALP1 inh,T cell modulator,NALP3 yeast inh,A1 inh,NALP3 yeast conf,Casp1-ASC yeast,NALP3 yeast rt
O=C(c1ccccn1)N1CCCC(N2CCN(c3cccc(C(F)(F)F)c3)CC2)C1 (stereo not given),20,96,11,0,.,.,.
CC(C)c1cccc(C(C)C)c1OCCCCCN1CCOCC1,.,642,69*,0,74*,78*,66*
COc1ccccc1-c1nnc2sc(-c3cc4ccccc4o3)nn12,7,225,59*,1,70*,.,.
C=CCn1c(=O)c2c(nc(-n3nc(C)cc3C)n2C)n(C)c1=O,10,234,3,1,.,.,.
NCCNC[C@@H]1COC2(CCCCCCCCCCC2)O1,27,181,59*,1,74*,.,.
CCCCC(=O)Oc1c(S(=O)(=O)c2ccccc2)c(C)nn1C(C)(C)C,22,244,-4,0,.,.,.
NC(=O)CN1CCOCCOCCN(CC(N)=O)CCOCC1,39*,300,0,0,.,.,.
Cc1ccccc1OCc1nc(C#N)c(N2CCCC2)o1,2,298,71*,1,81*,83*,71*
Oc1c(I)cc(I)c2cccnc12,52,712,65*,.,62*,26,24
O=C(Nc1scc(-c2ccccc2)c1C(=O)O)c1ccc(F)cc1,6,178,61*,-12,74*,48,60*
COc1cccc(NC(=O)N2CCCC2C(=O)Nc2cc(C)ccc2OC)c1 (stereo not given),26,636,18,1,.,.,.
O=C(NC(=S)Nc1cccc([N+](=O)[O-])c1)c1ccccc1,2,354,51*,-1,64*,43,39
COc1ccc(-c2csc(NC(=O)c3ccccc3OC)c2C(=O)O)cc1OC,-9,306,7,0,.,.,.
CC(N)c1ccc(Cl)cc1Cl (stereo not given),29,32*,1,1,.,.,.
CCOC(=O)c1nc2sc3c(c2c(=O)[nH]1)CCC(C)C3 (stereo not given),.,200,17,1,.,.,.
O=C1CC(Cc2ccc(Br)cc2)C(=O)N1c1ccccc1 (stereo not given),5,i,20,0,.,.,.
O=C1C2N=NN(CC(=O)N3N=C(c4ccccc4)CC3c3ccc([N+](=O)[O-])cc3)C2C(=O)N1c1ccccc1 (stereo not given),8,304,55*,0,71*,.,.
C=C1CCN(Cc2ccccc2)S(=O)(=O)c2ccccc21,-41,301,51*,-1,66*,29,35
O=C(NCCCN1CCCC1=O)C1CCN(S(=O)(=O)c2ccccc2)CC1,.,288,1,1,.,.,.
O=C(O)c1c(C(=O)N2N=C3/C(=C/c4ccccc4)CCCC3C2c2ccccc2)cccc1[N+](=O)[O-] (stereo not given),-8,273,4,0,.,.,.
CC1CCc2c(nc3sc4c(c3c2N)CCCC4)C1 (stereo not given),42*,148,54*,-2,77*,67*,58*
Cc1ccc(Cl)c(OCCN2CCc3ccccc3C2)c1,-71,164,42,-1,.,.,.
CCOc1ccc(S(=O)(=O)N(CC(=O)NCC2CCCO2)c2ccc(F)cc2)cc1 (stereo not given),6,456,6,-1,.,.,.
CC1CCN(c2ccc(-c3cccs3)nn2)CC1,8,i,52*,-7,79*,.,.
CCc1ccc(NC(=O)c2cc(Br)ccc2Br)cc1,42*,374,-2,0,.,.,.
SMILES,NALP1 inh,T cell modulator,NALP3 yeast inh,A1 inh,NALP3 yeast conf,Casp1-ASC yeast,NALP3 yeast rt
Cc1ccc(S(=O)(=O)N2CCOCC2)cc1NC(=O)COC(=O)c1cnc(Cl)c(Cl)c1,.,.,8,.,.,.,.
COc1ccccc1NC(=O)CCN1C(=O)C2C3CCC(C3)C2C1=O (stereo not given),0,212,11,0,.,.,.
Nc1ccc(Br)cc1-c1nc2ccccc2[nH]c1=O,-1,125,54*,0,24,.,.
c1ccc2[nH]c(CSc3nc4ccccc4s3)nc2c1,6,282,59*,-3,75*,55*,61*
Cc1ccc(OC[C@H](O)[C@H](C)NC(C)C)c2c1CCC2,.,247,-6,1,.,.,.
COc1ccccc1NC(=O)C(C(C)C)N1C(=O)c2ccccc2C1=O (stereo not given),20,342,9,0,.,.,.
Cc1cc(C(=O)N2CCCC(N3CCN(c4cccc(Cl)c4)CC3)C2)nn1C (stereo not given),17,230,12,1,.,.,.
CC(CC12CC3CC(CC(C3)C1)C2)NCc1ccccc1O (stereo not given),27,210,30,0,.,.,.
CN(C(=O)c1nc(-c2ccccc2)n(-c2ccccc2)n1)C1CCS(=O)(=O)C1 (stereo not given),14,379,19,0,.,.,.
Cc1ccc(S(C)(=O)=NC(=O)NC(=O)c2c(F)cccc2Cl)cc1 (stereo not given),4,422,5,-1,.,.,.
